# Compound activity as filed in PubChem BioAssay.
# UBC13 polyUb: UBC13 polyubiquitin chain formation inhibitors, primary screen, biochemical, TR-FRET, uHTS; Ubiquitin-conjugating enzyme E2 N (Homo sapiens), P61088; inhibition, % at 20 µM; actives 0.47% (n = 330,000); in the data active = inhibition above about 45%, passing the limit was not always enough
# Target sequence (P61088 whole entry, looked up): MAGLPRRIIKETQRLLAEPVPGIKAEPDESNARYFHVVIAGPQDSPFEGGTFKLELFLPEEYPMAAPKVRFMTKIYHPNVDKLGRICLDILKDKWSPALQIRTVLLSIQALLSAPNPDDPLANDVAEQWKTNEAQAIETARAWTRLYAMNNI
# EBNA-1 inh: EBNA-1 DNA-binding inhibitors, primary screen, biochemical, fluorescence polarization; AID 1950, 2009; inhibition, % at 14.8 µM; actives 0.34% (n = 300,000); in the data active = inhibition above about 28%
# Apaf-1 inh: inhibitors of human Apaf-1 apoptosome, primary screen, biochemical, DEVD-Rh110 fluorescence, uHTS | Apoptotic protease-activating factor 1 (Homo sapiens), O14727 | reconstituted apoptosome caspase-3 activity | inhibition, % at 20 µM | actives 0.71% (n = 330,000) | AID 489030, 2010; active = inhibition of at least 40% at 20 µM;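 also: plate controls were DMSO wells for no effect and DEVD-CHO caspase inhibitor wells for full effect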
#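 Material: reconstituted apoptosome with Apaf-1, cytochrome c, caspase-9, procaspase-3, dATP / Buffer or medium: pH 7.5 Hepes buffer with CHAPS, BSA, DTT / Also added: cytochrome c with DEVD-Rh110 / Schedule: compound with Apaf-1, dATP, procaspase-3 30 min, then 50 min reaction, room temperature / Technique: rhodamine 110 fluorescence at Ex 480/Em 540 nm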
# ZTA DNA inh: blocks Epstein-Barr virus ZTA, an EBNA-1 counter-screen | ZTA-DNA binding, fluorescence polarization | inhibition, % at 11 µM | actives 0.15% (n = 320,000); in the data active = inhibition above about 33%
# Target sequence (P03206 whole entry, looked up): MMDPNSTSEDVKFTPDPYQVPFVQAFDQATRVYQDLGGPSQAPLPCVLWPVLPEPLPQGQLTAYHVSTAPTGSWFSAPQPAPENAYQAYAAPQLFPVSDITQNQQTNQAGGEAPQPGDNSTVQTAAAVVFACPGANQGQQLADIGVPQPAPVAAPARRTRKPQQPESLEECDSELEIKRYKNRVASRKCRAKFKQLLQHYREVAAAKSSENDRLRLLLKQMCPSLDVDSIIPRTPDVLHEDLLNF
# M18AAP inhibitor: PfM18AAP inhibitors, malaria aminopeptidase, primary screen, biochemical, QFRET, recombinant enzyme; M18 aspartyl aminopeptidase (Plasmodium falciparum 3D7); H-Glu-NHMec fluorogenic cleavage; inhibition, % at 7.35 µM; actives 1.2% (n = 290,000);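 active = inhibition above the campaign mean inhibition over all tested compounds plus 3 SD, cut at about 28% in these data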;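 also: 0% = plate median of test compound wells and 100% = 2 mM ZnCl2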
# PfGluPho inh: PfG6PD enzyme inhibitors, primary screen, biochemical, fluorescence intensity, uHTS; glucose-6-phosphate dehydrogenase-6-phosphogluconolactonase (Plasmodium falciparum 3D7); PfGluPho enzyme, NADPH resazurin-diaphorase fluorescence; inhibition, % at 20 µM; actives 0.78% (n = 350,000);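 active = inhibition reaching at least a set limit at 20 µM in the primary screen, cut at about 59% in these data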;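 also: 0% = DMSO wells with substrate and 100% = DMSO wells lacking glucose-6-phosphate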
# EBNA-1 inh conf: EBNA-1 DNA-binding inhibitors, retest, confirmation, biochemical, fluorescence polarization, triplicate; shares compounds with EBNA-1 inh; Recombinant EBNA-1 DBD, Cy5-DNA fluorescence polarization; inhibition, % at 14.8 µM; actives 35% (n = 830);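 active = mean inhibition across replicates above a set limit taken from the earlier primary screen, cut at about 28% in these data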;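 also: plate controls were EBNA-1 protein with DMSO for no effect and wells lacking EBNA-1 for full effect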
# ZTA counter trip: EBV Zta DNA binding inhibitors, counter-screen for EBNA-1 inhibitor project, biochemical, fluorescence polarization, triplicate. Zta-ZRE DNA binding, Cy5 fluorescence polarization. AID 2328, 2010. 830 tested, under 10 active. shares compounds with EBNA-1 inh. inhibition, % at 11.1 µM;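 active = mean inhibition over triplicates above a set limit taken from the primary EBNA-1 screen, cut at about 37% in these data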;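 also: purified full length Zta protein with Cy5 labeled ZRE DNA probe; 0% = Zta with DMSO and 100% = wells lacking Zta protein; inhibitors lower polarization by freeing the labeled DNA probe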
# Casp3 UBC13 ctr: CASP3 inhibitor validation, counterassay for project on UBE2N polyubiquitination blockers, biochemical, one dose; shares compounds with UBC13 polyUb; Recombinant caspase-3, Caspase-Glo 3/7 luminescence, 60 min; inhibition, % at 20 µM; actives 4% (n = 1,400);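 active = mean inhibition across replicates above about 26%, limit read from the data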;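 also: plate controls were DMSO with caspase-3 for no effect and DMSO wells lacking enzyme for full effect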
# Target sequence (P42574 whole entry, looked up): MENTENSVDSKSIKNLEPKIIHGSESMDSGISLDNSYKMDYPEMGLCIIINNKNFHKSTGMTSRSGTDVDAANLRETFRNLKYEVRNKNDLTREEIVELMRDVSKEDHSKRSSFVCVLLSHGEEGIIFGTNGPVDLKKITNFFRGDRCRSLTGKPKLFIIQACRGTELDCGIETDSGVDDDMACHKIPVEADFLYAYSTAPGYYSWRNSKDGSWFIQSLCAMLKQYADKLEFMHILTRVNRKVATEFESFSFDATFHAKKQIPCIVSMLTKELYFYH
# UBC13 conf: UBC13 polyubiquitination inhibitors, single-point retest, confirmation, biochemical, TR-FRET, single concentration; shares compounds with UBC13 polyUb; inhibition, % at 10 µM; actives 68% (n = 1,400); in the data active = inhibition above about 45%
# Apaf-1 inh conf: Apaf-1 inhibitors, single-dose retest, confirmation, biochemical, fluorescence, DEVD-Rh110, 20 µM | inhibition, % at 20 µM | AID 504614, 2011 | actives 25% (n = 1,800) | reconstituted apoptosome, caspase-3 DEVD-Rh110 fluorescence | shares compounds with Apaf-1 inh;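 active = mean inhibition of at least 40% at 20 µM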;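 also: plate controls were DMSO wells for no effect and DEVD-CHO caspase inhibitor control wells for full effect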
# Rh110 interf inh: Rh110 fluorescence interference by putative Apaf-1 inhibitors, confirmation, artefact control for Apaf-1 inhibitor project, biochemical, 20 µM; shares compounds with Apaf-1 inh; quenched caspase reaction; activation (fluorescence interference), % at 20 µM; 1,800 tested, under 10 active;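 active = signal rise of 40% or more at 20 µM, treated as a fluorescence artifact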
# Apaf1 inh interf: fluorescence interference of Apaf-1 inhibitor hits, dose response, artefact control for Apaf-1 inhibitor project. shares compounds with Apaf-1 inh. fluorescence interference counterscreen, Apaf-1 assay format. IC50, µM. 460 tested, under 10 active. AID 588538, 2011; call rule not given here
# PfGluPho conf: PfG6PD inhibitors, hit retest, confirmation, biochemical, fluorescence intensity, single concentration; shares compounds with PfGluPho inh; recombinant PfGluPho, NADPH-diaphorase-resazurin fluorescence; inhibition, % at 20 µM; actives 34% (n = 2,400); AID 504753, 2011;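 active = inhibition of at least 50% at 20 µM in any single replicate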;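 also: 0% = DMSO with substrate and 100% = DMSO lacking glucose-6-phosphate substrate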
# Diaphorase 10uM: diaphorase inhibitors and chemical oxidizers, confirmation, counter-screen for P. falciparum G6PD inhibitor project, biochemical, fluorescence intensity, 10 µM NADPH; shares compounds with PfGluPho inh; diaphorase-coupled resazurin reduction, NADPH 10 uM; inhibition, % at 20 µM; actives 39% (n = 820);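 active = average inhibition reaching 50% or more with the compound at 20 µM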;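 also: resorufin red fluorescence formed as diaphorase reduces resazurin using NADPH; 0% = DMSO with enzyme and 100% = DMSO without enzyme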
# Diaph ctr 30uM: diaphorase inhibitors and chemical oxidizers, confirmation, counter-screen for P. falciparum G6PD inhibitor project, biochemical, fluorescence intensity, 30 µM NADPH; shares compounds with PfGluPho inh; Diaphorase/resazurin coupled assay, resorufin fluorescence; inhibition, % at 20 µM; actives 29% (n = 820); AID 504863, 2011;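 active = inhibition averaging 50% or more, tested at 20 µM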;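 also: 0% = DMSO with enzyme and 100% = DMSO wells lacking diaphorase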
# Active calls of the source: *; nt = no result shown; + = active, no number. Hits are enriched below; roughly 2.9% of the tested compounds scored in any of these assays.
SMILES,UBC13 polyUb,EBNA-1 inh,Apaf-1 inh,ZTA DNA inh,M18AAP inhibitor,PfGluPho inh,EBNA-1 inh conf,ZTA counter trip,others
O=C(NC(=S)Nn1cnnc1)c1ccccc1,-7,8,3,-16,nt,15,nt,nt,
COC(=O)c1c(NC(=O)c2ccccc2)sc2c1CC(C)(C)OC2,22,32*,3,13,-6,16,2,0,
CCOC(=O)Cc1sc(N)nc1C,6,10,-2,-8,-2,-5,nt,nt,
NC(=O)c1cc(-c2ccccc2)sc1NC(=O)Cc1ccc(S(=O)(=O)N2CCOCC2)s1,1,31*,12,-5,2,-20,53*,3,
O=c1cc(Nc2cccc(Br)c2)[nH]c(=O)[nH]1,-5,-12,7,-5,-1,10,nt,nt,
O=C(NN1C(=O)c2ccc3c4c(ccc(c24)C1=O)CC3)c1ccc(Br)cc1,57*,55*,21,-7,-3,4,6,9,Casp3 UBC13 ctr=-2;UBC13 conf=63*
Cn1c(C(=O)N2CCN(c3nc4ccccc4s3)CC2)cc2sccc21,7,51*,41*,7,-8,14,31*,2,Apaf-1 inh conf=33;Rh110 interf inh=3
COc1ccc(-n2nc(C(=O)Nc3ccc4c(c3)OCO4)c3ccccc3c2=O)c(OC)c1,-3,29*,12,-15,-5,-13,35*,-8,
O=C(Nc1cccc(C(F)(F)F)c1)c1ccc2nc(-c3ccco3)c(-c3ccco3)nc2c1,11,68*,66*,-21,5,41,4,8,Apaf-1 inh conf=44*;Rh110 interf inh=2;Apaf1 inh interf=>100
CCOC(=O)N1CCN(C(=O)c2noc3c2COc2ccccc2-3)CC1,16,2,2,3,-5,7,nt,nt,
COc1ccc(/C(N)=N/OC(=O)CCCN2C(=O)c3ccccc3C2=O)cc1OC,-4,3,-1,18,-5,-3,nt,nt,
Cc1cccc(OCc2nnc(SCC(=O)Nc3cccc(C(=O)N4CCOCC4)c3)o2)c1C,1,3,1,-14,-2,27,nt,nt,
CC1(C)Cc2c(sc(NC(=O)Nc3ccccc3)c2C(N)=O)CO1,8,6,18,-2,4,30,nt,nt,
Cc1cc2cc(CNC(=O)c3ccc(S(=O)(=O)N4CCCC4)cc3)ccc2n1C,-1,33*,16,2,-9,27,-8,24,
Nc1c(Cl)cc(-c2csc(N3CCCC3c3nc4cc(Cl)c(N5CCCCC5)cc4n3CCCO)n2)cc1Cl (stereo unspecified),-37,6,16,-21,nt,21,nt,nt,
COc1ccc(CCNC(=O)c2ccc(=O)[nH]c2)cc1OC,-4,-14,1,-10,-4,-9,nt,nt,
CCOc1ccc(NC(=S)Nc2ccc(OCC)cc2)cc1,-4,-6,-1,-5,-1,-25,nt,nt,
O=C(Cc1ccc(Br)cc1)Nc1ccc(S(=O)(=O)Nc2ncccn2)cc1,-8,-12,-7,-15,-13,-16,nt,nt,
Cc1cc(C)c2cc(C#N)c(SCC(=O)Nc3ccc4c(c3)OCO4)nc2c1,-7,32*,-27,-2,-6,-1,50*,1,
O=C(Nc1ccc2oc(-c3ccccc3)nc2c1)c1ccccc1F,12,35*,6,12,4,14,-3,-2,
O=C(Nc1ccccc1NC(=O)c1ccc(F)cc1)c1ccc(F)cc1,4,6,1,8,-5,-5,nt,nt,
c1ccc(-c2ccc(C3=Nn4c(nnc4-c4cc(-c5ccccc5)n[nH]4)SC3)cc2)cc1,-10,33*,26,12,2,-2,52*,24,
COc1ccc(-c2ccc(C#N)c(SCC(=O)NCc3ccco3)n2)cc1OC,4,45*,-19,-6,-3,3,41*,0,
O=S(=O)(Nc1cc(Sc2cccc3cccnc23)c(O)c2ccccc12)c1ccc(F)cc1,nt,33*,nt,17,2,98*,10,3,PfGluPho conf=85*;Diaphorase 10uM=22;Diaph ctr 30uM=16
O=C(CSc1ccccc1F)NNC(=O)c1cncc(Br)c1,45,nt,-5,nt,nt,-10,nt,nt,
